Measurements from ChEMBL document CHEMBL3525958 (Drug Metab Dispos, 2013).

Assays:
BCRP [1] = test: Efflux ratio of apparent permeability from basolateral to apical side over apical to basolateral side in MDCK2 cells expressing human BCRP at 5 uM by liquid scintillation counting; format: ADME, cell-based, Canis lupus familiaris, MDCK-II; conditions: dog
Summary of the method: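 MDCKII cells, mock or carrying human BCRP cDNA, were cultured 4 days on transwell inserts, with 10 mM sodium butyrate added 24 h before assay. Cells were pre-incubated 10 min in modified Krebs-Henseleit buffer with 5 mM glucose at 37°C. […] Samples were scintillation counted, and efflux ratio = PcB-A/PcA-B.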

[2] = Activity at human P-glycoprotein expressed in pig LLC-PK1 cells at […] after 90 mins by liquid scintillation counting; format: ADME, cell-based
[3] = Activity at human P-glycoprotein expressed in pig LLC-PK1 cells assessed as rate of transport at 5 uM after 90 mins by liquid scintillation counting; format: ADME, cell-based
Summary of the method: (§1)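 Human P-gp-cDNA LLC-PK1 cells and vector-only (mock) cells were cultured on collagen-coated inserts for 7 days. […] Facilitated rate v = IA/(filter area × time), where IA is the net P-gp-dependent pmol transported.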

[4] = Activity at human P-glycoprotein expressed in pig LLC-PK1 cells at 5 uM after 90 mins by liquid scintillation counting; format: ADME, cell-based
[5] = Activity at human P-glycoprotein expressed in pig LLC-PK1 cells at 10 uM after 60 mins by liquid scintillation counting; format: ADME, cell-based; conditions: llc-pk1, 1 h
[6] = Activity at human P-glycoprotein expressed in pig LLC-PK1 cells at 25 uM after 90 mins by liquid scintillation counting; format: ADME, cell-based
[7] = Activity at human P-glycoprotein expressed in pig LLC-PK1 cells at 100 uM after 90 mins by liquid scintillation counting; format: ADME, cell-based
[8] = Activity at human P-glycoprotein expressed in pig LLC-PK1 cells at 10 uM after 120 mins by liquid scintillation counting; format: ADME, cell-based; conditions: llc-pk1, 2 h
[9] = Activity at human P-glycoprotein expressed in pig LLC-PK1 cells assessed as rate of transport at 10 uM after 120 mins by liquid scintillation counting; format: ADME, cell-based; conditions: llc-pk1, 2 h; summary of the method: as §1
[10] = Activity at human P-glycoprotein expressed in pig LLC-PK1 cells assessed as rate of transport at 10 uM after 90 mins by liquid scintillation counting; format: ADME, cell-based; summary of the method: as §1
[11] = Activity at human P-glycoprotein expressed in pig LLC-PK1 cells at 10 uM after 90 mins by liquid scintillation counting; format: ADME, cell-based
[12] = Activity at human P-glycoprotein expressed in pig LLC-PK1 cells assessed as rate of transport at 25 uM after 90 mins by liquid scintillation counting; format: ADME, cell-based; summary of the method: as §1
[13] = Activity at human P-glycoprotein expressed in pig LLC-PK1 cells assessed as rate of transport at 10 uM after 60 mins by liquid scintillation counting; format: ADME, cell-based; conditions: llc-pk1, 1 h; summary of the method: as §1
[14] = Activity at human P-glycoprotein expressed in pig LLC-PK1 cells assessed as rate of transport at 50 uM after 90 mins by liquid scintillation counting; format: ADME, cell-based; summary of the method: as §1
[15] = Activity at human P-glycoprotein expressed in pig LLC-PK1 cells assessed as rate of transport at 100 uM after 90 mins by liquid scintillation counting; format: ADME, cell-based; summary of the method: as §1
[16] = Activity at human P-glycoprotein expressed in pig LLC-PK1 cells assessed as rate of transport at […] after 90 mins by liquid scintillation counting; format: ADME, cell-based
[17] = Activity at human P-glycoprotein expressed in pig LLC-PK1 cells at 50 uM after 90 mins by liquid scintillation counting; format: ADME, cell-based
P-glycoprotein (human) = test: Efflux ratio of apparent permeability from basolateral to apical side over apical to basolateral side in pig LLC-PK1 cells expressing human P-glycoprotein at 5 uM by liquid scintillation counting; format: ADME, cell-based, Sus scrofa
[18] = Apparent permeability from apical to basolateral side of human Caco2 cells at 5 uM by liquid scintillation counting; conditions: Caco-2
[19] = Apparent permeability from basolateral to apical side of human Caco2 cells at 5 uM by liquid scintillation counting; conditions: Caco-2
BCRP [20] = test: Permeability in human Caco2 cells assessed as 11 uM BCRP inhibitor Ko134-mediated inhibition of digoxin at 5 uM by liquid scintillation counting; format: ADME, cell-based; conditions: Caco-2, with Ko134 11 uM
Summary of the method: (§2)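 Caco-2 monolayers (passages 17–40, 13–22 days post-seeding) were used. Bidirectional transport ran for 2 h at 37°C, shaken at 50 rpm, in HBSS/10 mM HEPES pH 7.4. […] Inhibitors were present in both chambers: ketoconazole or cyclosporin A (20 or 50 µM), Ko134 (1 or 11 µM), or probenecid with the 20 µM runs. Results are % inhibition of efflux ratio.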

P-gp [21] = test: Apparent permeability in human Caco2 cells assessed as 50 uM P-gp inhibitor cyclosporin A-mediated inhibition of digoxin efflux at 5 uM by liquid scintillation counting; format: ADME, cell-based; conditions: Caco-2 cells, with cyclosporin A 50 uM; summary of the method: as §2
P-gp [22] = test: Apparent permeability in human Caco2 cells assessed as 50 uM P-gp inhibitor ketoconazole-mediated inhibition of digoxin efflux at 5 uM by liquid scintillation counting; format: ADME, cell-based; conditions: Caco-2 cells, with ketoconazole 50 uM; summary of the method: as §2
[23] = Ratio of Cmax in milk to plasma in lactating rat; format: ADME; conditions: female
[24] = Oral bioavailability in human; format: ADME, organism-based; conditions: in vivo
[25] = Ratio of AUC in milk to plasma in lactating rat; format: ADME; conditions: female, read-out: Ratio AUC
[26] = Ratio of drug level in brain to blood in po dosed rat; format: ADME, organism-based
[27] = Oral bioavailability in rat; format: ADME, organism-based; conditions: in vivo
[28] = Oral bioavailability in dog; format: ADME, organism-based, Canis lupus familiaris; conditions: in vivo
BCRP [29] = test: in vitro; conditions: human, Caco-2, with Ko134 11 uM

**Q.** With `COc1cc2nc(N3CCN(C(=O)c4ccco4)CC3)nc(N)c2cc1OC` [PRAZOSIN] as the compound, how does the efflux ratio at 5 µM (BCRP [1]) read?
**A.** Its efflux ratio at 5 µM is 10.

**Q.** Which Intrinsic activity [2] does the source give for `COc1ccc(-n2nc(C(N)=O)c3c2C(=O)N(c2ccc(N4CCCC[14C]4=O)cc2)CC3)cc1` here?
**A.** The Intrinsic activity was 33 pmol.

**Q.** What about the Drug transport [3] of the same compound?
**A.** The Drug transport was 139 pmol/cm2/hr.

**Q.** What about the Intrinsic activity [4] of the same compound?
**A.** Its Intrinsic activity is 64 pmol.

**Q.** And the Intrinsic activity [5]?
**A.** The Intrinsic activity was 146 pmol.

**Q.** And the Intrinsic activity [6]?
**A.** The Intrinsic activity was 548 pmol.

**Q.** What about the Intrinsic activity [7] of the same compound?
**A.** The Intrinsic activity was 2772 pmol.

**Q.** What about the Intrinsic activity [8] of the same compound?
**A.** The Intrinsic activity was 294 pmol.

**Q.** And the Drug transport [9]?
**A.** The Drug transport was 474 pmol/cm2/hr.

**Q.** What about the Drug transport [10] of the same compound?
**A.** Its Drug transport is 360 pmol/cm2/hr.

**Q.** And the Intrinsic activity [11]?
**A.** The Intrinsic activity was 167 pmol.

**Q.** What about the Drug transport [12] of the same compound?
**A.** The Drug transport was 1179 pmol/cm2/hr.

**Q.** And the Drug transport [13]?
**A.** Its Drug transport is 471 pmol/cm2/hr.

**Q.** What about the Drug transport [14] of the same compound?
**A.** Its Drug transport is 3194 pmol/cm2/hr.

**Q.** And the Drug transport [15]?
**A.** Its Drug transport is 5962 pmol/cm2/hr.

**Q.** What about the Drug transport [16] of the same compound?
**A.** Its Drug transport is 71 pmol/cm2/hr.

**Q.** What about the Intrinsic activity [17] of the same compound?
**A.** Its Intrinsic activity is 1485 pmol.

**Q.** Which results are given for `C[C@H]1O[C@@H](O[C@H]2[C@@H](O)C[C@H](O[C@H]3[C@@H](O)C[C@H](O[C@H]4CC[C@@]5(C)[C@H](CC[C@@H]6[C@@H]5C[C@@H](O)[C@]5(C)[C@@H](C7=CC(=O)OC7)CC[C@]65O)C4)O[C@@H]3C)O[C@@H]2C)C[C@H](O)[C@@H]1O` [DIGOXIN]?
**A.** efflux ratio at 5 µM (P-glycoprotein (human)): > 7; Papp A→B at 5 µM [18]: 23 nm/s; Papp B→A at 5 µM [19]: 205 nm/s; inhibition at 5 µM (BCRP [20]): 50%; inhibition at 5 µM (P-gp [21]): 98%; inhibition at 5 µM (P-gp [22]): 100%

**Q.** What does the source list for `COc1ccc(-n2nc(C(N)=O)c3c2C(=O)N(c2ccc(N4CCCCC4=O)cc2)CC3)cc1` [APIXABAN]?
**A.** Kp [23]: 8; bioavailability [24]: 50%; Kp [25]: 30; Kp [26]: < 0.1; bioavailability [27]: 30%; bioavailability [28]: 70%

**Q.** For `O=C1CN(/N=C/c2ccc([N+](=O)[O-])o2)C(=O)N1` [NITROFURANTOIN], which inhibition at 5 µM (BCRP [29]) is on record?
**A.** Its inhibition at 5 µM is 78%.
